Like-named read-outs stand apart in the source and are kept apart here.
Columns and labels:
Assay type in all cases: cell-based
[1] = test system: human polymorphonuclear neutrophils (hPMN); experiment: Ca2+ flux assay in human neutrophils; conditions: for EC50: Homo sapiens, Polymorphonuclear neutrophil, read-out: hPMN EC50; for hPMN Efficacy: % of the response induced by 5 nM fMLF
In short: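 Neutrophils from healthy donors' blood, purified by dextran sedimentation, Histopaque 1077 gradient and hypotonic red-cell lysis (>95% pure, >98% viable). Cells in HBSS− with 10 mM HEPES were loaded with Fluo-4 AM (1.25 µg/mL final) for 30 min at 37 °C, then plated at 2 × 10^5 cells/well. Fluorescence (485/538 nm) read every 5 s for 240 s at room temperature. Peak change normalized to 5 nM fMLF. EC50 from 5–6-point nonlinear regression, three experiments.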

FPR2 = biological target: T1, FPR2 (Homo sapiens, UniProt P25090); experiment: Ca2+ flux assay in FPR2-HL60 cells; conditions: for Emax: read-out: FPR2-HL60 Efficacy; for FPR2-HL60 Efficacy: % of the response induced by 5 nM WKYMVm
T1 sequence (P25090 1-351): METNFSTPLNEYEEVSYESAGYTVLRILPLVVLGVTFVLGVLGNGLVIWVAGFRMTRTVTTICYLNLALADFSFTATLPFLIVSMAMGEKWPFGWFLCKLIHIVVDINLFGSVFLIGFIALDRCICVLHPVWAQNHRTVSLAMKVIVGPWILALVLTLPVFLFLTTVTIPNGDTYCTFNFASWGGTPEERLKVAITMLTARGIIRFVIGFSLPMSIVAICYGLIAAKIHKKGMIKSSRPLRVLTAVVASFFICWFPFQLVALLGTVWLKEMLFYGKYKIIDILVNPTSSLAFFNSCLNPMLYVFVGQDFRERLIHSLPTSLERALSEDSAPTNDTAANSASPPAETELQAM
In short: (§1)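 FPR1-, FPR2- or FPR3-transfected HL-60 cells grown in RPMI 1640 with 10% heat-inactivated FCS, 10 mM HEPES and G418 (1 mg/mL). Cells loaded with Fluo-4 AM (1.25 µg/mL final) for 30 min at 37 °C in the dark, then 2 × 10^5 cells/well. Fluorescence (ex 485/em 538 nm) read every 5 s for 240 s at room temperature. Peak rise over baseline normalized to 5 nM fMLF (FPR1) or 5 nM WKYMVm (FPR2, FPR3). EC50 from 5–6-point nonlinear fits, three independent experiments.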

FPR1 = biological target: T2, FPR1 (Homo sapiens, UniProt P21462); experiment: Ca2+ flux assay in FPR1-HL60 cells; conditions: for Emax: read-out: FPR1-HL60 Efficacy; for FPR1-HL60 Efficacy: % of the response induced by 5 nM fMLF
T2 sequence (P21462 1-350): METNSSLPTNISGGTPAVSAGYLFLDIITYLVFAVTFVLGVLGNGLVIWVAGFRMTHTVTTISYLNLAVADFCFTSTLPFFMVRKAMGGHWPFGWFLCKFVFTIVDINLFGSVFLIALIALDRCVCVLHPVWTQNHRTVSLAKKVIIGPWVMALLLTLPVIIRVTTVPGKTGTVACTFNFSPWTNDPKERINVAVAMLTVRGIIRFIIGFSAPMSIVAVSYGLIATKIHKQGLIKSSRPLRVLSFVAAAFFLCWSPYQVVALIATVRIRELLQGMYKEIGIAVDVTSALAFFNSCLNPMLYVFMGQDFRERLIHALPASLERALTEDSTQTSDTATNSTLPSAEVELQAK
In short: as §1

[2] = FPR2-HL60 EC50, Ca2+ flux, HL-60 cells transfected with FPR2
[3] = read-out: FPR2-HL60 EC50, Ca2+ flux, HL-60 cells transfected with FPR2
[4] = read-out: FPR1-HL60 EC50, Ca2+ flux, HL-60 cells transfected with FPR1

EC50 [1] | EC50 (FPR2; [2]) | Emax (FPR2) | EC50 (FPR1) | Emax (FPR1) | FPR2-HL60 Efficacy (FPR2) | EC50 (FPR2; [3]) | FPR1-HL60 Efficacy (FPR1) | EC50 (FPR1; [4]) | FPR2-HL60 EC50 (FPR2; Ca2+ flux, HL-60 cells transfected with FPR2) | SMILES | hPMN Efficacy [1]
24 ± 4.2 µM | 8.1 ± 2.1 µM | 90% | 11.8 ± 3.5 µM | 70% | – | – | – | – | – | CCCC(=O)c1c(C)nn(CC(=O)Nc2ccc(Br)cc2)c(=O)c1Nc1cccc(OC)c1 [Compound 8c, N-(4-Bromophenyl)-2-[4-butyryl-5-(3-methoxyphenylamino)-3-methyl-6-oxopyridazin-1(6H)-yl]acetamide] | –
– | – | – | – | – | 115% | 8.7 ± 0.47 µM | 110% | 10 ± 3.2 µM | – | COc1cccc(Nc2c(C(=O)C3CCCCC3)c(C)nn(CC(=O)Nc3ccc(Br)cc3)c2=O)c1 [Compound 8f, N-(4-Bromophenyl)-2-[4-cyclohexanecarbonyl-5-(3-methoxyphenylamino)-3-methyl-6-oxopyridazin-1(6)-yl]acetamide] | 120%
– | – | – | – | – | – | – | – | – | completely devoid of activity | CCCc1c(C)nn(CC(=O)Nc2ccc(Br)cc2)c(=O)c1Nc1cccc(OC)c1 [Compound 13b, N-(4-Bromophenyl)-2-[5-(3-methoxyphenylamino)-3-methyl-6-oxo-4-propylpyridazin-1(6H)-yl]acetamide] | –
1.4 ± 0.8 µM | 4.5 ± 1.3 µM | 30% | 3.6 ± 1.1 µM | 65% | – | – | – | – | – | CCCCc1c(C)nn(CC(=O)Nc2ccc(Br)cc2)c(=O)c1Nc1cccc(OC)c1 [Compound 13c, N-(4-Bromophenyl)-2-[4-butyl-5-(3-methoxyphenylamino)-3-methyl-6-oxopyridazin-1(6H)-yl]acetamide] | –
– | – | – | – | – | 115% | 0.19 ± 0.018 µM | 95% | 1.4 ± 0.34 µM | – | CCCCCc1c(C)nn(CC(=O)Nc2ccc(Br)cc2)c(=O)c1Nc1cccc(OC)c1 [Compound 13d, N-(4-Bromophenyl)-2-[5-(3-methoxyphenylamino)-3-methyl-6-oxo-4-pentyldazin-1(6H)-yl]acetamide] | 55%
22.1 ± 5.3 µM | 2.3 ± 0.49 µM | 60% | 4.4 ± 0.6 µM | 25% | – | – | – | – | – | COC(=O)c1c(C)nn(CC(=O)Nc2ccc(Br)cc2)c(=O)c1Nc1cccc(OC)c1 [Compound 19a, Methyl 1-[(4-bromophenylcarbamoyl)methyl]-5-(3-methoxyphenylamino)-1,6-dihydro-3-methyl-6-oxopyridazine-4-carboxylate] | –
6.1 ± 1.7 µM | 1.9 ± 0.03 µM | 110% | 2.5 ± 0.7 µM | 90% | – | – | – | – | – | CCOC(=O)c1c(C)nn(CC(=O)Nc2ccc(Br)cc2)c(=O)c1Nc1cccc(OC)c1 [Compound 19b, Ethyl 1-[(4-bromophenylcarbamoyl)methyl]-5-(3-methoxyphenylamino)-1,6-dihydro-3-methyl-6-oxopyridazine-4-carboxylate] | –
– | – | – | – | – | 60% | 13.5 ± 1.8 µM | 135% | 8.4 ± 1.5 µM | – | Cc1nn(CC(=O)Nc2ccc(Br)cc2)c(=O)c(N)c1-c1cc[nH]n1 [Compound 25, 2-[5-Amino-3-methyl-6-oxo-4-(1H-pyrazol-3-yl)-6H-pyridazin-1-yl]-N-(4-bromo--phenyl)acetamide] | 140%
0.56 ± 0.12 µM | 9.6 ± 2 µM | 65% | 0.24 ± 0.09 µM | 120% | – | – | – | – | – | COc1cccc(Nc2cc(C)nn(CC(=O)Nc3ccc(Br)cc3)c2=O)c1 [Compound 29a, N-(4-Bromophenyl)-2-[5-(3-methoxyphenylamino)-3-methyl-6-oxopyridazin-1(6H)-yl]-acetamide] | –
4.31 ± 0.4 µM | 8.1 ± 1.7 µM | 75% | 2.5 ± 0.7 µM | 110% | – | – | – | – | – | COc1cccc(Nc2cc(C)cn(CC(=O)Nc3ccc(Br)cc3)c2=O)c1 [Compound 29b, N-(4-Bromophenyl)-2-[3-(3-methoxyphenylamino)-5-methyl-2-oxopyridin-1(2H)-yl]acetamide] | –

From article PMC5055850 (Bioorganic & medicinal chemistry, 2016)
